Reference: ChEMBL document CHEMBL1132583, “Design and synthesis of novel amphiphilic dendritic galactosides for selective targeting of liposomes to the hepatic asialoglycoprotein receptor” (J Med Chem, 1999)

How the values were obtained:
Assay type in all cases: functional, organism-based
Conditions in all cases: Microsome
Mus musculus [1] = species on record: Mus musculus; experiment: The percent recovery of the addedglycolipid (100 ug) with the liposomes in Mice at 5% w/w of the compound
How it was run: (§1)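 Glycolipid (0–50 μg; 5, 10 or 50% w/w) incubated with sonicated [3H]cholesteryl oleate-labeled egg PC liposomes (100 μg phospholipid) for 30 min at 37 °C. Incorporated and free glycolipid separated by FPLC on Superose-6 or Sephacryl S-1000, PBS pH 7.4 eluent, 50 μL/min. Galactose content of fractions measured by galactose oxidase assay. Recovery is given as percent of added glycolipid eluting with liposomes. Mean ± variation, n = 2.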

Mus musculus [2] = species on record: Mus musculus; experiment: The percent recovery of the addedglycolipid (100 ug) with the liposomes in Mice at 50% w/w (n = 2); how it was run: as §1
Mus musculus [3] = species on record: Mus musculus; experiment: The percent recovery of the addedglycolipid (100 ug) with the liposomes in Mice at 5% w/w (n = 2); how it was run: as §1
Mus musculus [4] = species on record: Mus musculus; experiment: The percent recovery of the addedglycolipid (100 ug) with the liposomes in Mice at 10% w/w (n = 2); how it was run: as §1
Mus musculus [5] = experiment: Uptake by the liver liposomes upon intravenous injection in Mice at 50% w/w (n = 2)
How it was run: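 Optional asialofetuin preinjection (50 mg/kg) given 1 min before. Liver lobules and blood sampled over time. At 30 min, liver 3H is expressed as % injected dose, corrected for serum radioactivity. Mean ± variation of two experiments.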

Structure (SMILES)	Recovery (Mus musculus [1]) [%]	Recovery (Mus musculus [2]) [%]	Recovery (Mus musculus [3]) [%]	Recovery (Mus musculus [4]) [%]	Uptake (Mus musculus [5]) [%]
CCCCCCCC/C=C\CCCCCCCC(=O)O[C@H]1CC[C@@]2(C)C(=CC[C@H]3[C@@H]4CC[C@H](C(C)CCC(=O)NCCCC(=O)NCC(=O)NC(COCCC(=O)NCCCNC(=O)CCCCO[C@@H]5O[C@H](CO)[C@H](O)[C@@H](O)[C@H]5O)(COCCC(=O)NCCCNC(=O)CCCCO[C@@H]5O[C@H](CO)[C@H](O)[C@@H](O)[C@H]5O)COCCC(=O)NCCCNC(=O)CCCCO[C@@H]5O[C@H](CO)[C@H](O)[C@@H](O)[C@H]5O)[C@@]4(C)CC[C@@H]32)C1 (stereo partly specified)	100				
CCCCCCCC/C=C\CCCCCCCC(=O)O[C@H]1CC[C@@]2(C)C(=CC[C@H]3[C@@H]4CC[C@H](C(C)C(=O)NCCCC(=O)NCC(=O)NC(COCCC(=O)NCCCNC(=O)CCCCO[C@@H]5O[C@H](CO)[C@H](O)[C@@H](O)[C@H]5O)(COCCC(=O)NCCCNC(=O)CCCCO[C@@H]5O[C@H](CO)[C@H](O)[C@@H](O)[C@H]5O)COCCC(=O)NCCCNC(=O)CCCCO[C@@H]5O[C@H](CO)[C@H](O)[C@@H](O)[C@H]5O)[C@@]4(C)CC[C@@H]32)C1 (stereo partly specified)	100				
CCCCCCCC/C=C\CCCCCCCC(=O)O[C@H]1CC[C@@]2(C)C(CC[C@H]3[C@@H]4CC[C@H](C(C)CCC(=O)NCCCC(=O)NCC(=O)NC(COCCC(=O)NCCCNC(=O)CCCCO[C@@H]5O[C@H](CO)[C@H](O)[C@@H](O)[C@H]5O)(COCCC(=O)NCCCNC(=O)CCCCO[C@@H]5O[C@H](CO)[C@H](O)[C@@H](O)[C@H]5O)COCCC(=O)NCCCNC(=O)CCCCO[C@@H]5O[C@H](CO)[C@H](O)[C@@H](O)[C@H]5O)[C@@]4(C)CC[C@@H]32)C1 (stereo partly specified)		59.4	100	96.5	83.5
